Results as given in ChEMBL document CHEMBL2163303, “The development of first Staphylococcus aureus SplB protease inhibitors: phosphonic analogues of glutamine” (Bioorg Med Chem Lett, 2012).
The source made the active and inactive calls. No cut-off for these calls is given here.

Biological target: T1, Serine protease SplB (Staphylococcus aureus, UniProt Q53781)
T1 sequence (Q53781 whole entry): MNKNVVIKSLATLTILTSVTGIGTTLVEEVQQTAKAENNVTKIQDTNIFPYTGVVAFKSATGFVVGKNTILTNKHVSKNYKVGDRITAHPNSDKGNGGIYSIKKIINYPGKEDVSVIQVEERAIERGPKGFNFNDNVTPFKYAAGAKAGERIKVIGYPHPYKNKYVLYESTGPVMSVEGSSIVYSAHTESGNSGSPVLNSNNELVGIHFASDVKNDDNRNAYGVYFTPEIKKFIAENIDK
Assay: Inhibition of Staphylococcus aureus SplB using fluorogenic […] as substrate by spectrofluorometry
In short: (§1)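 Enzyme added to substrate plus excess inhibitor in 0.1 M Tris-HCl, 0.01% Triton X-100, pH 7.6, 37 °C; SplB at 100 nM. Ac-Trp-Glu-Leu-Gln-ACC read at Ex 355/Em 460 nm. Pseudo-first-order k_obs taken from progress curves; k2/Ki fitted using substrate Km.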
In the case of CC(C)CC(NC(=O)OCc1ccccc1)C(=O)NC(CCC(N)=O)P(=O)(Oc1ccccc1)Oc1ccccc1 (mixture of isomers), the Ki is reported as greater than 200 µM.
For COc1ccc(OP(=O)(Oc2ccc(OC)cc2)C(CCC(N)=O)NC(=O)C(CC(C)C)NC(=O)OCc2ccccc2)cc1 (mixture of isomers), the Ki was greater than 200 µM.
CCc1ccc(OP(=O)(Oc2ccc(CC)cc2)C(CCC(N)=O)NC(=O)C(CC(C)C)NC(=O)OCc2ccccc2)cc1 (mixture of isomers) gave a Ki greater than 200 µM.
NC(=O)CCC(NC(=O)OCc1ccccc1)P(=O)(Oc1ccccc1)Oc1ccccc1 (racemic) showed a Ki greater than 200 µM.
COc1ccc(OP(=O)(Oc2ccc(OC)cc2)C(CCC(N)=O)NC(=O)OCc2ccccc2)cc1 (racemic) gave a Ki greater than 200 µM.
Work on CC(C)(C)c1ccc(OP(=O)(Oc2ccc(C(C)(C)C)cc2)C(CCC(N)=O)NC(=O)OCc2ccccc2)cc1 (racemic) yielded a Ki greater than 200 µM.
Work on CCc1ccc(OP(=O)(Oc2ccc(CC)cc2)C(CCC(N)=O)NC(=O)OCc2ccccc2)cc1 (racemic) yielded a Ki greater than 200 µM.
With CC(C)CC(NC(=O)OCc1ccccc1)C(=O)NC(CCC(N)=O)P(=O)(Oc1ccc(C(C)(C)C)cc1)Oc1ccc(C(C)(C)C)cc1 (racemic) the Ki was greater than 200 µM.

Biological target: T2, Serine protease SplB (Staphylococcus aureus) (UniProt Q53781)
T2 sequence (whole entry): T1 sequence (Q53781 whole entry)
Assay: Ratio of rate of irreversible step k2 to Ki for Staphylococcus aureus SplB using fluorogenic […] as substrate up to 200 uM by spectrofluorometry
In short: as §1
For CC(C)CC(NC(=O)OCc1ccccc1)C(=O)NC(CCC(N)=O)P(=O)(Oc1ccccc1)Oc1ccccc1 (mixture of isomers), the Ratio was less than 10 M⁻¹ s⁻¹.
COc1ccc(OP(=O)(Oc2ccc(OC)cc2)C(CCC(N)=O)NC(=O)C(CC(C)C)NC(=O)OCc2ccccc2)cc1 (mixture of isomers) gave a Ratio of less than 10 M⁻¹ s⁻¹.
Compound CCc1ccc(OP(=O)(Oc2ccc(CC)cc2)C(CCC(N)=O)NC(=O)C(CC(C)C)NC(=O)OCc2ccccc2)cc1 (mixture of isomers) has a Ratio of less than 10 M⁻¹ s⁻¹.
In the case of NC(=O)CCC(NC(=O)OCc1ccccc1)P(=O)(Oc1ccccc1)Oc1ccccc1 (racemic), the Ratio is reported as less than 10 M⁻¹ s⁻¹.
With COc1ccc(OP(=O)(Oc2ccc(OC)cc2)C(CCC(N)=O)NC(=O)OCc2ccccc2)cc1 (racemic) the Ratio was less than 10 M⁻¹ s⁻¹.
In the case of CC(C)(C)c1ccc(OP(=O)(Oc2ccc(C(C)(C)C)cc2)C(CCC(N)=O)NC(=O)OCc2ccccc2)cc1 (racemic), the Ratio is reported as less than 10 M⁻¹ s⁻¹.
Work on CCc1ccc(OP(=O)(Oc2ccc(CC)cc2)C(CCC(N)=O)NC(=O)OCc2ccccc2)cc1 (racemic) yielded a Ratio of less than 10 M⁻¹ s⁻¹.
For CC(C)CC(NC(=O)OCc1ccccc1)C(=O)NC(CCC(N)=O)P(=O)(Oc1ccc(C(C)(C)C)cc1)Oc1ccc(C(C)(C)C)cc1 (racemic), the Ratio was less than 10 M⁻¹ s⁻¹.

Biological target: not listed separately
Assay: Inhibition of chymotrypsin using fluorogenic Suc-Ala-Ala-Pro-Phe-AMC as substrate by spectrofluorometry
In short: (§2)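 Run in 0.1 M HEPES, 0.5 M NaCl, 0.03% Triton X-100, pH 7.5, 37 °C, with chymotrypsin at 3 nM or subtilisin at 5 nM. Enzyme added to Suc-Ala-Ala-Pro-Phe-AMC plus excess inhibitor, read at Ex 350/Em 460 nm. k_obs taken from progress curves; k2/Ki derived via a Km-corrected irreversible-inhibition model.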
Compound CC(C)CC(NC(=O)OCc1ccccc1)C(=O)NC(CCC(N)=O)P(=O)(Oc1ccccc1)Oc1ccccc1 (mixture of isomers) has a Ki greater than 200 µM.
Compound COc1ccc(OP(=O)(Oc2ccc(OC)cc2)C(CCC(N)=O)NC(=O)C(CC(C)C)NC(=O)OCc2ccccc2)cc1 (mixture of isomers) has a Ki greater than 200 µM.
CCc1ccc(OP(=O)(Oc2ccc(CC)cc2)C(CCC(N)=O)NC(=O)C(CC(C)C)NC(=O)OCc2ccccc2)cc1 (mixture of isomers) gave a Ki greater than 200 µM.
In the case of NC(=O)CCC(NC(=O)OCc1ccccc1)P(=O)(Oc1ccccc1)Oc1ccccc1 (racemic), the Ki is reported as greater than 200 µM.
COc1ccc(OP(=O)(Oc2ccc(OC)cc2)C(CCC(N)=O)NC(=O)OCc2ccccc2)cc1 (racemic) showed a Ki greater than 200 µM.
For CC(C)(C)c1ccc(OP(=O)(Oc2ccc(C(C)(C)C)cc2)C(CCC(N)=O)NC(=O)OCc2ccccc2)cc1 (racemic), the Ki was greater than 200 µM.
Compound CCc1ccc(OP(=O)(Oc2ccc(CC)cc2)C(CCC(N)=O)NC(=O)OCc2ccccc2)cc1 (racemic) has a Ki greater than 200 µM.
Compound CC(C)CC(NC(=O)OCc1ccccc1)C(=O)NC(CCC(N)=O)P(=O)(Oc1ccc(C(C)(C)C)cc1)Oc1ccc(C(C)(C)C)cc1 (racemic) has a Ki greater than 200 µM.

System: not listed separately
Assay: Ratio of rate of irreversible step k2 to Ki for subtilisin using fluorogenic Suc-Ala-Ala-Pro-Phe-AMC as substrate by spectrofluorometry
In short: as §2
In the case of CC(C)CC(NC(=O)OCc1ccccc1)C(=O)NC(CCC(N)=O)P(=O)(Oc1ccccc1)Oc1ccccc1 (mixture of isomers), the Ratio is reported as less than 10 M⁻¹ s⁻¹.
Work on COc1ccc(OP(=O)(Oc2ccc(OC)cc2)C(CCC(N)=O)NC(=O)C(CC(C)C)NC(=O)OCc2ccccc2)cc1 (mixture of isomers) yielded a Ratio of 57 M⁻¹ s⁻¹.
Work on CCc1ccc(OP(=O)(Oc2ccc(CC)cc2)C(CCC(N)=O)NC(=O)C(CC(C)C)NC(=O)OCc2ccccc2)cc1 (mixture of isomers) yielded a Ratio of less than 10 M⁻¹ s⁻¹.
NC(=O)CCC(NC(=O)OCc1ccccc1)P(=O)(Oc1ccccc1)Oc1ccccc1 (racemic) gave a Ratio of less than 10 M⁻¹ s⁻¹.
Work on COc1ccc(OP(=O)(Oc2ccc(OC)cc2)C(CCC(N)=O)NC(=O)OCc2ccccc2)cc1 (racemic) yielded a Ratio of 33 M⁻¹ s⁻¹.
Compound CC(C)(C)c1ccc(OP(=O)(Oc2ccc(C(C)(C)C)cc2)C(CCC(N)=O)NC(=O)OCc2ccccc2)cc1 (racemic) has a Ratio of less than 10 M⁻¹ s⁻¹.
CCc1ccc(OP(=O)(Oc2ccc(CC)cc2)C(CCC(N)=O)NC(=O)OCc2ccccc2)cc1 (racemic) gave a Ratio of less than 10 M⁻¹ s⁻¹.
In the case of CC(C)CC(NC(=O)OCc1ccccc1)C(=O)NC(CCC(N)=O)P(=O)(Oc1ccc(C(C)(C)C)cc1)Oc1ccc(C(C)(C)C)cc1 (racemic), the Ratio is reported as less than 10 M⁻¹ s⁻¹.

Biological target: T2, Serine protease SplB (Staphylococcus aureus)
Assay: Inhibition of Staphylococcus aureus SplB using fluorogenic […] as substrate up to 200 uM by spectrofluorometry
In short: as §1
For CC(C)CC(NC(=O)OCc1ccccc1)C(=O)NC(CCC(N)=O)P(=O)(Oc1ccccc1)Oc1ccccc1 (mixture of isomers), the inhibition was “inactive”.
With COc1ccc(OP(=O)(Oc2ccc(OC)cc2)C(CCC(N)=O)NC(=O)C(CC(C)C)NC(=O)OCc2ccccc2)cc1 (mixture of isomers) the inhibition was “inactive”.
For CCc1ccc(OP(=O)(Oc2ccc(CC)cc2)C(CCC(N)=O)NC(=O)C(CC(C)C)NC(=O)OCc2ccccc2)cc1 (mixture of isomers), the inhibition was “inactive”.
With NC(=O)CCC(NC(=O)OCc1ccccc1)P(=O)(Oc1ccccc1)Oc1ccccc1 (racemic) the inhibition was “inactive”.
With COc1ccc(OP(=O)(Oc2ccc(OC)cc2)C(CCC(N)=O)NC(=O)OCc2ccccc2)cc1 (racemic) the inhibition was “inactive”.
In the case of CC(C)(C)c1ccc(OP(=O)(Oc2ccc(C(C)(C)C)cc2)C(CCC(N)=O)NC(=O)OCc2ccccc2)cc1 (racemic), the inhibition is reported as “inactive”.
In the case of CCc1ccc(OP(=O)(Oc2ccc(CC)cc2)C(CCC(N)=O)NC(=O)OCc2ccccc2)cc1 (racemic), the inhibition is reported as “inactive”.
In the case of CC(C)CC(NC(=O)OCc1ccccc1)C(=O)NC(CCC(N)=O)P(=O)(Oc1ccc(C(C)(C)C)cc1)Oc1ccc(C(C)(C)C)cc1 (racemic), the inhibition is reported as “inactive”.

Biological target: not listed separately
Assay: Inhibition of subtilisin using fluorogenic Suc-Ala-Ala-Pro-Phe-AMC as substrate by spectrofluorometry
In short: as §2
CC(C)CC(NC(=O)OCc1ccccc1)C(=O)NC(CCC(N)=O)P(=O)(Oc1ccccc1)Oc1ccccc1 (mixture of isomers) showed a Ki greater than 200 µM.
COc1ccc(OP(=O)(Oc2ccc(OC)cc2)C(CCC(N)=O)NC(=O)C(CC(C)C)NC(=O)OCc2ccccc2)cc1 (mixture of isomers) gave a Ki of 35 µM.
For CCc1ccc(OP(=O)(Oc2ccc(CC)cc2)C(CCC(N)=O)NC(=O)C(CC(C)C)NC(=O)OCc2ccccc2)cc1 (mixture of isomers), the Ki was greater than 200 µM.
With NC(=O)CCC(NC(=O)OCc1ccccc1)P(=O)(Oc1ccccc1)Oc1ccccc1 (racemic) the Ki was greater than 200 µM.
COc1ccc(OP(=O)(Oc2ccc(OC)cc2)C(CCC(N)=O)NC(=O)OCc2ccccc2)cc1 (racemic) gave a Ki of 111 µM.
Compound CC(C)(C)c1ccc(OP(=O)(Oc2ccc(C(C)(C)C)cc2)C(CCC(N)=O)NC(=O)OCc2ccccc2)cc1 (racemic) has a Ki greater than 200 µM.
CCc1ccc(OP(=O)(Oc2ccc(CC)cc2)C(CCC(N)=O)NC(=O)OCc2ccccc2)cc1 (racemic) showed a Ki greater than 200 µM.
CC(C)CC(NC(=O)OCc1ccccc1)C(=O)NC(CCC(N)=O)P(=O)(Oc1ccc(C(C)(C)C)cc1)Oc1ccc(C(C)(C)C)cc1 (racemic) gave a Ki greater than 200 µM.

System: not listed separately
Assay: Ratio of rate of irreversible step k2 to Ki for chymotrypsin using fluorogenic Suc-Ala-Ala-Pro-Phe-AMC as substrate by spectrofluorometry
In short: as §2
CC(C)CC(NC(=O)OCc1ccccc1)C(=O)NC(CCC(N)=O)P(=O)(Oc1ccccc1)Oc1ccccc1 (mixture of isomers) showed a Ratio of less than 10 M⁻¹ s⁻¹.
In the case of COc1ccc(OP(=O)(Oc2ccc(OC)cc2)C(CCC(N)=O)NC(=O)C(CC(C)C)NC(=O)OCc2ccccc2)cc1 (mixture of isomers), the Ratio is reported as less than 10 M⁻¹ s⁻¹.
With CCc1ccc(OP(=O)(Oc2ccc(CC)cc2)C(CCC(N)=O)NC(=O)C(CC(C)C)NC(=O)OCc2ccccc2)cc1 (mixture of isomers) the Ratio was less than 10 M⁻¹ s⁻¹.
In the case of NC(=O)CCC(NC(=O)OCc1ccccc1)P(=O)(Oc1ccccc1)Oc1ccccc1 (racemic), the Ratio is reported as less than 10 M⁻¹ s⁻¹.
In the case of COc1ccc(OP(=O)(Oc2ccc(OC)cc2)C(CCC(N)=O)NC(=O)OCc2ccccc2)cc1 (racemic), the Ratio is reported as less than 10 M⁻¹ s⁻¹.
With CC(C)(C)c1ccc(OP(=O)(Oc2ccc(C(C)(C)C)cc2)C(CCC(N)=O)NC(=O)OCc2ccccc2)cc1 (racemic) the Ratio was less than 10 M⁻¹ s⁻¹.
CCc1ccc(OP(=O)(Oc2ccc(CC)cc2)C(CCC(N)=O)NC(=O)OCc2ccccc2)cc1 (racemic) showed a Ratio of less than 10 M⁻¹ s⁻¹.
In the case of CC(C)CC(NC(=O)OCc1ccccc1)C(=O)NC(CCC(N)=O)P(=O)(Oc1ccc(C(C)(C)C)cc1)Oc1ccc(C(C)(C)C)cc1 (racemic), the Ratio is reported as less than 10 M⁻¹ s⁻¹.
